# Activity calls are given as the source filed them. The rule behind the calls is not given here.
# What was measured:
# Huh-7 [1] = assay: Induction of apoptosis in human HuH7 cells assessed as late apoptotic cells at 1 uM after 24 hrs by Annexin V-FITC/propidium iodide staining-based flow cytometric analysis (reference value: 2.51%); assay type: functional
# Huh-7 [2] = assay: Cell cycle arrest in human HuH7 cells assessed as accumulation of cells at S phase at 1 uM after 24 hrs by propidium iodide staining-based flow cytometric analysis (reference value: 14.2%); assay type: functional
# Huh-7 [3] = assay: Induction of apoptosis in human HuH7 cells assessed as necrotic cells at 1 uM after 24 hrs by Annexin V-FITC/propidium iodide staining-based flow cytometric analysis (reference value: 0.03%); assay type: functional
# [4] = target: T1, Mitogen-activated protein kinase kinase kinase 5 (Homo sapiens) (UniProt Q99683); assay: Inhibition of ASK1 Ser-966 phosphorylation in human HuH7 cells at 1 uM after 24 to 72 hrs by Western blot analysis; assay type: cell-based
# T1 sequence (whole entry): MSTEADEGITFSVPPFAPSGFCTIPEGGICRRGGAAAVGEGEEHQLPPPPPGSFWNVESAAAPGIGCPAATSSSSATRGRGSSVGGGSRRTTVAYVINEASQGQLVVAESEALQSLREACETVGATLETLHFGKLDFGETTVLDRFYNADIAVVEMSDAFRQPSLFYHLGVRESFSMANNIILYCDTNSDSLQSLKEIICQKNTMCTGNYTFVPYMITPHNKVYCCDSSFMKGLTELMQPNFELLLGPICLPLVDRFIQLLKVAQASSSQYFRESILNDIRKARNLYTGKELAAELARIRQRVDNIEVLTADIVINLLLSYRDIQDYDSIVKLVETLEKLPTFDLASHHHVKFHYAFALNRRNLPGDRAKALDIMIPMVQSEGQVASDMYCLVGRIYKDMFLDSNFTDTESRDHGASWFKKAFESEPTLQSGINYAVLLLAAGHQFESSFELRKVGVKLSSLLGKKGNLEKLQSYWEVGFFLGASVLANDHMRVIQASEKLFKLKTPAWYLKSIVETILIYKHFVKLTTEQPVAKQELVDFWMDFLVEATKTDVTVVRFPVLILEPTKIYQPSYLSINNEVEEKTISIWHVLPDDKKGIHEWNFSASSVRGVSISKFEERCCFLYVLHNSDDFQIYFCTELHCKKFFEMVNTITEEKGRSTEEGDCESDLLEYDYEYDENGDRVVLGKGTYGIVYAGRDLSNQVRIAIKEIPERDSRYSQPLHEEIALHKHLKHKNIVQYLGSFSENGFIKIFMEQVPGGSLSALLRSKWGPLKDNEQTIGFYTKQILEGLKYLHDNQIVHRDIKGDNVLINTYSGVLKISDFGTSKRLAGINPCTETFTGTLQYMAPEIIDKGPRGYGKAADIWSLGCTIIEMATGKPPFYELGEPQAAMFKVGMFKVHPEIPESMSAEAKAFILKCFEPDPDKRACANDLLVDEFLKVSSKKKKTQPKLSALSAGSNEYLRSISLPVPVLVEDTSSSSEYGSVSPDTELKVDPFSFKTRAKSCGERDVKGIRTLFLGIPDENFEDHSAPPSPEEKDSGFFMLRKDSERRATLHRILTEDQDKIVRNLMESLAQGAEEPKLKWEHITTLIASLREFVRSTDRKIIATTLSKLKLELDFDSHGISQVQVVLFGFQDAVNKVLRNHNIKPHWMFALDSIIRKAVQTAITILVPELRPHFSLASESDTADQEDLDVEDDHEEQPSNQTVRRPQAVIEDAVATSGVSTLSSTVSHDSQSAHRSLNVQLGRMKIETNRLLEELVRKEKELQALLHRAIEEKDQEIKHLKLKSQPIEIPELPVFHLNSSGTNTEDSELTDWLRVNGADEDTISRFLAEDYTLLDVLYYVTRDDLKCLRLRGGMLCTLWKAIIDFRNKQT
# Mahlavu [5] = assay: Induction of apoptosis in human Mahlavu cells assessed as early apoptotic cells at 1 uM after 48 hrs by Annexin V-FITC/propidium iodide staining-based flow cytometric analysis (reference value: 0%); assay type: functional
# Huh-7 [6] = assay: Cytotoxicity against human HuH7 cells after 72 hrs by SRB assay; assay type: functional, cell-based; settings: Homo sapiens, Huh-7, 72 h; read-out: IC50
# How it was run: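 SRB assay. Cells plated per well (HCT116 3000; Huh7, Hep3B, HepG2, MCF-7 2000; Mahlavu, FOCUS, SNU475 1000) and grown 24 h. Compounds came from 20 mM DMSO stocks and were tested in triplicate, 40 to 2,5 (or 2,5 to 0,03) per printed range, for 72 h. Cells fixed in 10% TCA, stained with 0.4% SRB, dye dissolved in 10 mM Tris, A515 read. IC50 derived after DMSO normalization.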
# Huh-7 [7] = assay: Cell cycle arrest in human HuH7 cells assessed as accumulation of cells at S phase at 1 uM after 48 hrs by propidium iodide staining-based flow cytometric analysis (reference value: 19.1%); assay type: functional
# Mahlavu [8] = assay: Cell cycle arrest in human Mahlavu cells assessed as accumulation of cells at G1 phase at 1 uM after 48 hrs by propidium iodide staining-based flow cytometric analysis (reference value: 43.5%); assay type: functional
# Mahlavu [9] = assay: Induction of apoptosis in human Mahlavu cells assessed as necrotic cells at 1 uM after 72 hrs by Annexin V-FITC/propidium iodide staining-based flow cytometric analysis (reference value: 0.22%); assay type: functional
# Mahlavu [10] = assay: Induction of apoptosis in human Mahlavu cells assessed as early apoptotic cells at 1 uM after 72 hrs by Annexin V-FITC/propidium iodide staining-based flow cytometric analysis (reference value: 0.24%); assay type: functional
# Mahlavu [11] = assay: Induction of apoptosis in human Mahlavu cells assessed as late apoptotic cells at 1 uM after 24 hrs by Annexin V-FITC/propidium iodide staining-based flow cytometric analysis (reference value: 1.28%); assay type: functional
# Mahlavu [12] = assay: Cell cycle arrest in human Mahlavu cells assessed as accumulation of cells at G1 phase at 1 uM after 72 hrs by propidium iodide staining-based flow cytometric analysis (reference value: 44.6%); assay type: functional
# Mahlavu [13] = assay: Cell cycle arrest in human Mahlavu cells assessed as accumulation of cells at S phase at 1 uM after 24 hrs by propidium iodide staining-based flow cytometric analysis (reference value: 23.2%); assay type: functional
# MCF-10A = assay: Cytotoxicity against human MCF10A cells after 72 hrs by SRB assay; assay type: cell-based
# Mahlavu [14] = assay: Down-regulation of cyclin E protein expression in human Mahlavu cells at 1 uM after 24 to 72 hrs by Western blot analysis; assay type: functional, cell-based
# Huh-7 [15] = assay: Induction of apoptosis in human HuH7 cells assessed as necrotic cells at 1 uM after 72 hrs by Annexin V-FITC/propidium iodide staining-based flow cytometric analysis (reference value: 0.43%); assay type: functional
# Mahlavu [16] = assay: Cell cycle arrest in human Mahlavu cells assessed as accumulation of cells at subG1 phase at 1 uM after 48 hrs by propidium iodide staining-based flow cytometric analysis (reference value: 22.6%); assay type: functional
# Huh-7 [17] = assay: Down-regulation of CDK2 protein expression in human HuH7 cells at 1 uM after 24 to 72 hrs by Western blot analysis; assay type: functional, cell-based
# Mahlavu [18] = assay: Induction of apoptosis in human Mahlavu cells assessed as viable cells at 1 uM after 48 hrs by Annexin V-FITC/propidium iodide staining-based flow cytometric analysis (reference value: 98.48%); assay type: functional; settings: read-out: Activity
Compound,Activity (Huh-7 [1]) [%],Activity (Huh-7 [2]) [%],Activity (Huh-7 [3]) [%],inhibition [4],Activity (Mahlavu [5]) [%],IC50 (Huh-7 [6]) [nM],Activity (Huh-7 [7]) [%],Activity (Mahlavu [8]) [%],Activity (Mahlavu [9]) [%],Activity (Mahlavu [10]) [%],Activity (Mahlavu [11]) [%],Activity (Mahlavu [12]) [%],Activity (Mahlavu [13]) [%],IC50 (MCF-10A) [nM],Activity (Mahlavu [14]),Activity (Huh-7 [15]) [%],Activity (Mahlavu [16]) [%],Activity (Huh-7 [17]),viability at 1 µM (Mahlavu [18]) [%]
COc1ccc2c3c(c4cc(OC)c(OC)cc4c2c1)CN1CCCC[C@@H]1C3,1.03,15.9,0,Active,0,8,13.5,44.6,1.84,0.13,5.08,14.1,17.5,140,Active,0.34,28.3,Active,91.8
COc1ccc2c3c(c4cc(OC)c(OC)cc4c2c1)CN1CCCCC1C3O (racemic),0.93,13.2,0,Active,0,2,21,37.2,2.26,0,1.54,9.5,14.3,200,Active,0.13,20.4,Active,99
